Measurements reported in ChEMBL document CHEMBL1811771, “Synthesis and antimycobacterial activities of non-purine analogs of 6-aryl-9-benzylpurines: Imidazopyridines, pyrrolopyridines, benzimidazoles, and indoles” (Bioorg Med Chem, 2011).
In brackets after ≈: the same amount, converted by molar mass.

What was measured:
[1] = system: Mycobacterium tuberculosis; assay: Antimycobacterial activity against Mycobacterium tuberculosis H37Rv after 4 days by MABA assay; assay type: functional; details: 96 h
Escherichia coli = assay: Antimicrobial activity against Escherichia coli ATCC 25922 by broth microdilution method; assay type: functional
Procedure, shortened: (§1)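 Broth microdilution in cation-adjusted Mueller-Hinton broth against the QC strain, following the standard method for inoculum preparation and incubation. Samples were serially diluted twofold from 16 to 0.125, in triplicate, with DMSO as solvent and diluent. A gentamicin accuracy control was made up in water and diluted in broth. MIC was the lowest concentration giving complete growth inhibition, read by eye.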

Staphylococcus aureus = assay: Antimicrobial activity against Staphylococcus aureus ATCC 29213 by broth microdilution method; assay type: functional; procedure, shortened: as §1
[2] = system: Mycobacterium tuberculosis; assay: Antimycobacterial activity against Mycobacterium tuberculosis H37Rv at 128 uM after 4 days by MABA assay; assay type: functional
Vero [3] = assay: Cytotoxicity against african green monkey Vero cells; assay type: ADME, cell-based; details: Chlorocebus sabaeus
[4] = system: Mycobacterium tuberculosis; assay: Antimycobacterial activity against Mycobacterium tuberculosis H37Rv transfected with pFPCA-luxAB grown under anaerobic condition for 10 days followed by 24 hrs incubation under aerobic condition by LORA assay; assay type: functional
Vero [5] = assay: Cytotoxicity against african green monkey Vero cells at 128 uM; assay type: cell-based; details: chlorocebus sabaeus
[6] = Selectivity index, ratio of EC50 for african green monkey VERO cells to MIC for Mycobacterium tuberculosis H37Rv; assay type: functional
[7] = system: Mycobacterium tuberculosis; assay: Antimycobacterial activity against Mycobacterium tuberculosis H37Rv transfected with pFPCA-luxAB at 128 uM with pFPCA-luxAB grown under anaerobic condition for 10 days followed by 24 hrs incubation under aerobic condition by LORA assay; assay type: functional
[8] = system: Mycobacterium tuberculosis; assay: Antimycobacterial activity against Mycobacterium tuberculosis H37Rv at 21 uM after 4 days by MABA assay; assay type: functional; details: 96 h

Compound	MIC [1] [µM]	MIC (Escherichia coli) [µg/mL]	MIC (Staphylococcus aureus) [µg/mL]	MIC [4] [µM]	also measured
COc1ccc(Cn2ccc3c(-c4ccco4)ncnc32)cc1	0.16 (≈ 0.0489 µg/mL)				
COc1ccc(Cn2ccc3c(-c4ccco4)nc(Cl)nc32)cc1	0.08 (≈ 0.0272 µg/mL)				
COc1ccc(Cn2cnc3c(-c4ccco4)ccnc32)cc1	63 (≈ 19.2 µg/mL)	> 16	> 16		
COc1ccc(Cn2cnc3c(-c4ccco4)cc(Cl)nc32)cc1	> 128	> 16	> 16		Activity [2]: 37%
COc1ccc(Cn2cnc3c(-c4ccco4)nccc32)cc1	0.84 (≈ 0.256 µg/mL)	> 16	> 16	80 (≈ 24.4 µg/mL)	IC50 (Vero [3]): > 128 µM; Activity (Vero [5]): 0%; Selectivity Index [6]: >150
COc1ccc(Cn2cnc3c(-c4ccco4)nc(Cl)cc32)cc1	0.16 (≈ 0.0544 µg/mL)	> 16	> 16	48 (≈ 16.3 µg/mL)	IC50 (Vero [3]): > 128 µM; Activity (Vero [5]): 30%; Selectivity Index [6]: >800
COc1ccc(Cn2ccc3c(-c4ccco4)ccnc32)cc1	44 (≈ 13.4 µg/mL)	> 16	> 16		
COc1ccc(Cn2ccc3c(-c4ccco4)cc(Cl)nc32)cc1	> 128	> 16	> 16		Activity [2]: 86%
COc1ccc(Cn2ccc3c(-c4ccco4)nccc32)cc1	1.4 (≈ 0.426 µg/mL)	> 16	> 16	28 (≈ 8.52 µg/mL)	IC50 (Vero [3]): 12 µM; Selectivity Index [6]: 8.6
COc1ccc(Cn2ccc3c(-c4ccco4)nc(Cl)cc32)cc1	0.09 (≈ 0.0305 µg/mL)	> 16	> 16	> 128	IC50 (Vero [3]): 58 µM; Activity [7]: 53%; Selectivity Index [6]: 644
COc1ccc(Cn2cnc3c(-c4ccco4)cccc32)cc1	29 (≈ 8.83 µg/mL)	> 16	> 16		
COc1ccc(Cn2ccc3c(-c4ccco4)cccc32)cc1	> 21	> 16	> 16		inhibition at 21 µM [8]: 0%
COc1ccc(Cn2cnc3c(-c4ccco4)ncnc32)cc1	2.1 (≈ 0.643 µg/mL)				
COc1ccc(Cn2cnc3c(-c4ccco4)nc(Cl)nc32)cc1	0.36 (≈ 0.123 µg/mL)				
NNC(=O)c1ccncc1 [ISONIAZID]	0.28 (≈ 0.0384 µg/mL)			> 128	
O=[N+]([O-])c1cn2c(n1)OC[C@@H](OCc1ccc(OC(F)(F)F)cc1)C2 [PRETOMANID]	0.44 (≈ 0.158 µg/mL)			3.11 (≈ 1.12 µg/mL)	
CO[C@H]1/C=C/O[C@@]2(C)Oc3c(C)c(O)c4c(O)c(c(/C=N/N5CCN(C)CC5)c(O)c4c3C2=O)NC(=O)/C(C)=C\C=C\[C@H](C)[C@H](O)[C@@H](C)[C@@H](O)[C@@H](C)[C@H](OC(C)=O)[C@@H]1C [RIFAMPIN]	0.09 (≈ 0.0741 µg/mL)			0.97 (≈ 0.798 µg/mL)	
